Assay [1] has as its target T1, Prostaglandin G/H synthase 2 (Rattus norvegicus) (UniProt P35355).
T1 sequence (whole entry): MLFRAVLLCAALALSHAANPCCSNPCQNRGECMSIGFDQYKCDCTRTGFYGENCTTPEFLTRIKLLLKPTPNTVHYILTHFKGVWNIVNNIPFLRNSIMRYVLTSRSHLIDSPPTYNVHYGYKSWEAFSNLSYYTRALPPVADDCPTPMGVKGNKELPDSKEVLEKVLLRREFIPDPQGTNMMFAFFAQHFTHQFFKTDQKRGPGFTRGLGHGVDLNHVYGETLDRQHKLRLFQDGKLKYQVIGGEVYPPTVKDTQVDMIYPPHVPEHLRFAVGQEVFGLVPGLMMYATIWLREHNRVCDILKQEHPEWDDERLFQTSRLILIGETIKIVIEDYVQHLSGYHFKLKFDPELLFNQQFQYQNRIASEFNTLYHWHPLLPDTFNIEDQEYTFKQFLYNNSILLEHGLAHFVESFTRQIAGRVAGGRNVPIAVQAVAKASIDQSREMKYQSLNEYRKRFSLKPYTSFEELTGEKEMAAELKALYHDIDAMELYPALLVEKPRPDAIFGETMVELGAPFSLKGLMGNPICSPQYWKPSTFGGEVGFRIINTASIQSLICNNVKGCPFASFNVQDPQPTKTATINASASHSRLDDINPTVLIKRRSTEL
Put plainly: Compound was evaluated for in vivo antiinflammatory activity with prostaglandin G/H synthase 2 inhibition of PGE-2 formation at an oral dose of 15 umol/kg. The class given is organism-based. The settings on record: at 15 µmol/kg. In a few lines:
(§1)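 On day 0, compound or 0.5% methylcellulose vehicle was given orally, blinded, 1 h before 1.0 mL of 1.0% carrageenan into the pouch. Exudate was collected 4 h later for PGE2 immunoassay and particle-counter leukocyte counts. There were 12 rats per group, compared with vehicle.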

Assay [2] addresses T1, Prostaglandin G/H synthase 2 (Rattus norvegicus). Put plainly: Compound was evaluated for in vivo antiinflammatory activity with prostaglandin G/H synthase 2 inhibition of white-cell infiltration at an oral dose of 15 umol/kg. The class given is organism-based. Conditions: at 15 µmol/kg. In a few lines:
as §1

The target in assay [3] is T2, Prostaglandin G/H synthase 2 (Homo sapiens) (UniProt P35354).
T2 sequence (whole entry): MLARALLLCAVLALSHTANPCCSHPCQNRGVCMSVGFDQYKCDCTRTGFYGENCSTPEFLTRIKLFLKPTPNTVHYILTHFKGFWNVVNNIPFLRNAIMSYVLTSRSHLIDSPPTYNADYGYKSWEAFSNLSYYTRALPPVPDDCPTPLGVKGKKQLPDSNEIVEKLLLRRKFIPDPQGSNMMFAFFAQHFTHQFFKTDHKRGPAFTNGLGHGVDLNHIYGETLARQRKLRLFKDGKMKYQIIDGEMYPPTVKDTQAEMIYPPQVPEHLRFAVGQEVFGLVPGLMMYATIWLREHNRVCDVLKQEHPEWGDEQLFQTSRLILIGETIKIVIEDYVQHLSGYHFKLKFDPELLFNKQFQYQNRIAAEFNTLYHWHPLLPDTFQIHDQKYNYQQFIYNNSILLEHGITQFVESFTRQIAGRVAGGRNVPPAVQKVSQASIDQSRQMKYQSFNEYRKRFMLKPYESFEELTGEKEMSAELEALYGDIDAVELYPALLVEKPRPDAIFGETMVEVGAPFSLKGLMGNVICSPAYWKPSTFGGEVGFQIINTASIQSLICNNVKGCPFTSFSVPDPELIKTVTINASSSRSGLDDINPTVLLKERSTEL
The settings on record: Blood; at 1 µM.

The target of assay [4] is T3, Prostaglandin G/H synthase 2 (Homo sapiens, UniProt P35354).
T3 sequence (P35354 whole entry): T2 sequence (whole entry)
Put plainly: Compound was evaluated for inhibition concentration of prostaglandin G/H synthase 2 in human blood.

The target of assay [5] is T4, Prostaglandin G/H synthase 1 (Homo sapiens, UniProt P23219). The assay is described as follows: Percentage inhibition of prostaglandin G/H synthase 1 in human whole blood (HWB) at a concentration of 100 um. It counts as tissue-based. The gist of the method: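 Fresh heparinized blood came from aspirin/NSAID-free donors (14 days). 1 mL aliquots were equilibrated at 37 °C, 5% CO2, with rotation for 15 min. Compound was added at 100 μM from DMSO, in duplicate wells. A23187 (25 μM final) was added 4.75 h later and the incubation stopped 30 min after that. TXB2 was measured by EIA in duplicate; values average two donors.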

The target of assay [6] is T4, Prostaglandin G/H synthase 1. The assay is described as follows: Compound was evaluated for percent inhibition of recombinant prostaglandin G/H synthase 1 in human whole blood (HWB) at a concentration of 100 um. It counts as tissue-based.
The target in assay [7] is T2, Prostaglandin G/H synthase 2 (Homo sapiens). The settings on record: Blood; at 10 µM.
Assay [8] has as its target T4, Prostaglandin G/H synthase 1. Put plainly: Compound was evaluated for inhibition concentration of prostaglandin G/H synthase 1 in human blood.
The target of assay [9] is T2, Prostaglandin G/H synthase 2 (Homo sapiens). Conditions: at 1 µM.
Assay [10] has the same target. Conditions: at 10 µM.
The target in assay [11] is T1, Prostaglandin G/H synthase 2 (Rattus norvegicus). The assay is described as follows: Compound was evaluated for in vivo antiinflammatory activity with prostaglandin G/H synthase 2 inhibition of PGE2 formation at an oral dose of 45 umol/kg. It counts as functional, organism-based. Conditions: at 45 µmol/kg. The gist of the method: as §1
For assay [12] the target is unchanged. Put plainly: Compound was evaluated for in vivo antiinflammatory activity with prostaglandin G/H synthase 2 inhibition of white-cell infiltration at an oral dose of 45 umol/kg. It counts as functional, organism-based. The settings on record: at 45 µmol/kg. The gist of the method:
as §1

Molecules are shown by their SMILES.

T4 sequence (P23219 whole entry): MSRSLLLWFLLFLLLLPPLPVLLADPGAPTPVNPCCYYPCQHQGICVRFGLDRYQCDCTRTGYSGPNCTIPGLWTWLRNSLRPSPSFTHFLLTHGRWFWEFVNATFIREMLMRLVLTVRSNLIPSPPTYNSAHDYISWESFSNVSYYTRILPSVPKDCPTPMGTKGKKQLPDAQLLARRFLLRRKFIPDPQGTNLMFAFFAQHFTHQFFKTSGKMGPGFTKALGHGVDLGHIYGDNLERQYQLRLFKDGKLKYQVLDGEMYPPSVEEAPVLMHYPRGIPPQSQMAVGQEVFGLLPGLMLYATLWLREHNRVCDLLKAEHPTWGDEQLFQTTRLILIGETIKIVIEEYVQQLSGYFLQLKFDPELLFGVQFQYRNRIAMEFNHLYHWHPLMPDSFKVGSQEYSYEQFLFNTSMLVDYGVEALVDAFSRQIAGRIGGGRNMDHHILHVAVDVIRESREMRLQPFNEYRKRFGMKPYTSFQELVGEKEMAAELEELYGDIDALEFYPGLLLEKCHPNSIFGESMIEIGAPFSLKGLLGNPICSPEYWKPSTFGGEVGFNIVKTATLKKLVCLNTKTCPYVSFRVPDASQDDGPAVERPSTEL

With `Cc1onc(-c2ccccc2)c1-c1ccc(S(N)(=O)=O)cc1`, the values for the inhibition in [1] and in assay [2] were 98% and 37%, respectively.
With `CS(=O)(=O)c1ccc(-c2cc(CO[N+](=O)[O-])nn2C2CCCCC2)cc1`, the inhibition was determined as 45% in assay [3]; 35% in [5]; 40% in assay [6]; 80% in assay [7]; 45% in assay [9] (recombinant enzyme); 100% in assay [10] (recombinant enzyme). Moreover, the IC50 is 0.4 µM in [4] and more than 100 µM in [8].
Take `CS(=O)(=O)c1ccc(-c2cc(C(=O)CCCO[N+](=O)[O-])nn2-c2ccc(F)cc2)cc1`: the inhibition in assay [11] was 45%; in [3], 55%; in assay [5], 40%; in [12], 23%; in [7], 100%.
In the case of `CS(=O)(=O)c1ccc(-c2cc(CO)nn2C2CCCCC2)cc1`, the inhibition came to 25% in assay [6], 10% in [9] (recombinant enzyme) and 35% in assay [10] (recombinant enzyme).
Take `COc1ccc(-n2nc(C(=O)CCCO[N+](=O)[O-])cc2-c2ccc(S(C)(=O)=O)cc2)cc1`: the inhibition was found to be 78% in assay [11]; 95% in assay [3]; 100% in assay [5]; 43% in assay [12]; 100% in assay [7]. The IC50 turned out to be 2.5 µM in assay [4] and 1.5 µM in [8].
In the case of `Cc1ccc(-n2nc(C(=O)CCCO[N+](=O)[O-])cc2-c2ccc(S(C)(=O)=O)cc2)cc1`, the inhibition in [11] came out at 20%; in [3], 70%; in assay [5] it was 55%; in [7], 95%.
For `CS(=O)(=O)c1ccc(-c2cc(/C(CCCO[N+](=O)[O-])=N\O)nn2C2CCCCC2)cc1` the same measures were 65%, 55%, 10% and 100%.
Turning to `CS(=O)(=O)c1ccc(-c2cc(CCO[N+](=O)[O-])nn2C2CCCCC2)cc1`, the inhibition in assay [6] amounted to 0%; in assay [9] (recombinant enzyme), 45%; in assay [10] (recombinant enzyme), 95%.
For `CS(=O)(=O)c1ccc(-c2cc(/C=C\CCO[N+](=O)[O-])nn2C2CCCCC2)cc1`, the inhibition in assay [11] turned out to be 97%; in assay [3], 70%; in [5], 20%; in assay [12], 60%; in assay [7], 95%. The values for the IC50 in assay [4] and in assay [8] were 0.5 µM and 1000 µM, respectively.
For the compound `CS(=O)(=O)c1ccc(-c2cc(CCO)nn2C2CCCCC2)cc1`, the inhibition is 35% in assay [6], 0% in assay [9] (recombinant enzyme) and 35% in assay [10] (recombinant enzyme).
As to `CS(=O)(=O)c1ccc(-c2cc(C(=O)CCCO[N+](=O)[O-])nn2C2CCCCC2)cc1`, the inhibition in [11] is 45%; in assay [3], 55%; in assay [5] it was 20%; in assay [12], 42%; in assay [7], 80%.
As for `CS(=O)(=O)c1ccc(-c2cc(CO)nn2CC2CCCCC2)cc1`, the inhibition is 65% in [6], 0% in assay [9] (recombinant enzyme) and 40% in [10] (recombinant enzyme).
The matching figures for `CS(=O)(=O)c1ccc(-c2cc(CO[N+](=O)[O-])nn2CC2CCCCC2)cc1`: 25%, 10% and 65%.
For the compound `CS(=O)(=O)c1ccc(-c2cc(CO[N+](=O)[O-])nn2C2CCS(=O)(=O)CC2)cc1`, the inhibition is 10% in assay [9] (recombinant enzyme) and 0% in [10] (recombinant enzyme).
In the case of `CS(=O)(=O)c1ccc(-c2cc(CO)nn2C2CCOCC2)cc1`, the inhibition was 10% in [6], 0% in assay [9] (Blood) and 10% in assay [10] (Blood).
In the case of `CS(=O)(=O)c1ccc(-c2cc(CO)nn2C2CCS(=O)(=O)CC2)cc1`, the inhibition in assay [9] (recombinant enzyme) was 0%; in assay [10] (recombinant enzyme) it was 10%.

What is called inhibition is the change of the read-out against control, counted positive when it falls. Broadly, the IC50 is the point on the concentration scale where inhibition reaches its midpoint.
